Assay results as given in publication PMC6178240 (Molecular Therapy. Nucleic Acids, 2018).
Where two headings read alike, the source gives them in different places.

Assays:
U87MG cells [1] = assay: Transwell migration assay; assay type: cell-based, human; details: 100-600 nM, 48-hr treatment, Matrigel-coated 8-μm inserts, migration 24 hr
Method in brief: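 U87MG cells were exposed to test conjugate (100–600 nM) or scrambled conjugate (600 nM) in serum-free Opti-MEM for 24 hr, then held 48 hr with 10% serum. Cells (5 × 10⁴ in serum-free DMEM) were placed on Matrigel-coated (2 mg/mL) 8-μm inserts, with 10% FBS DMEM below, and allowed to migrate 24 hr. Crystal-violet-stained cells were counted in five random fields.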

PIK3CB mRNA [2] = assay: PIK3CB mRNA level by qRT-PCR in U87MG cells; assay type: cell-based, human; details: no transfection agent, 48 hr, normalized with GAPDH
[3] = Immunogenicity evaluation, serum cytokines by ELISA; assay type: in vivo, BALB/c mice; details: 5nmol/20 g single injection, serum at 6hr
Method in brief: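 Immunocompetent BALB/c mice (4–6 weeks, ~20 g) got a single injection of saline or test conjugate (5 nmol/20 g), alone or mixed with Gelofusine (4 mg/20 g). Serum was collected at 6 hr, and IL-6, IFN-β and TNF-α were measured by ELISA kit.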

U87MG cells [4] = assay: Cell apoptosis analysis, Annexin V-FITC/PI flow cytometry; assay type: cell-based, human; details: 72 hr post-treatment
Method in brief: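 U87MG cells attached 24 hr, then exposed to the test conjugate (100, 200, 400 or 600 nM) or scrambled conjugate (600 nM) in serum-free Opti-MEM for 24 hr; untreated control. 10% serum was then added and cells held 72 hr. Apoptosis was measured by Annexin V-FITC/PI staining per kit and read on a flow cytometer as apoptosis rate.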

kidneys = assay: Histopathological evaluation of kidneys; assay type: in vivo, nude mice; details: 1 nmol/20 g i.v., 12 times over a 24-hr interval, H&E
Method in brief: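 Kidneys from orthotopic U87MG-Luc nude mice dosed i.v. 12 times at 24-hr intervals were used. Tissues were fixed at once in 4% paraformaldehyde, paraffin-embedded, cut into 5-μm sections and stained with H&E for histology.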

[5] = Hepatotoxicity, serum ALT; design: species or system nude mice; details: serum from in vivo anti-tumor assay
Method in brief: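 Serum came from orthotopic U87MG-Luc nude mice in the anti-tumour study. Dosing was saline, scrambled conjugate 1 nmol/20 g, or test conjugate 0.5 or 1 nmol/20 g, given i.v. 12 times at 24-hr intervals. Serum was collected after sacrifice on day 12. ALT was measured on an automated chemistry analyser following the manufacturer's instructions.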

PIK3CB protein [6] = assay type: in vivo, human
[7] = test system: orthotopic U87MG-Luc glioblastoma; assay: Survival monitoring assay; assay type: in vivo, nude mice; details: 3 nmol/20 g mixed with Gelofusine (4 mg/20 g) i.v. at 48-hr interval; for median survival time: n = 5
Method in brief: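 Fifteen orthotopic U87MG-Luc nude mice were randomised into 3 groups (2 male, 3 female each). Each received saline, scrambled conjugate or test conjugate (3 nmol/20 g) i.v. every 48 hr, all mixed with Gelofusine (4 mg/20 g). Body weight was recorded daily and IVIS luminescence on days 0, 7 and 28. Mice were sacrificed at 40% loss of primary body weight.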

PIK3CB protein [8] = assay: PIK3CB protein level by western blot in U87MG cells; assay type: cell-based, human; details: 72-hr treatment, normalized with GAPDH
PIK3CB mRNA [9] = assay: In vivo silencing, PIK3CB mRNA in tumor by qRT-PCR; design: species or system human; details: versus saline and biRGD-siNC
Serum stability assay = assay type: in vitro ADME; details: 5 μL 20 μM mixed with 5 μL mouse serum, 37°C, 1.2% agarose gel
[10] = test system: orthotopic U87MG-Luc glioblastoma; assay: ki67 staining and TUNEL assay of tumor sections; assay type: in vivo, nude mice
Method in brief: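 Tumours from the anti-tumour study were used (saline, scrambled 1 nmol/20 g, or test 0.5 or 1 nmol/20 g, i.v. 12 times at 24-hr intervals). They were fixed in 4% paraformaldehyde, paraffin-embedded and cut into 5-μm sections. Sections were stained by Ki67 immunohistochemistry and TUNEL kit. Results were expressed as Ki67-positive/total cells and apoptotic index (TUNEL-positive/total cells).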

[11] = test system: orthotopic U87MG-Luc glioblastoma; assay: In vivo anti-tumor effects; design: species or system nude mice; details: 12 times over a 24-hr interval, after 12 days; for tumor growth (luminescence intensity) versus saline: 1 nmol/20 g i.v., n = 5 per group
Method in brief: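 U87MG-Luc cells (3 × 10⁵ in 3 μL ice-cold PBS) were implanted stereotaxically into BALB/c nude mice (2 mm right of bregma, 3 mm deep). Dosing began once IVIS detected tumours. Twenty mice were randomised into 4 groups (2 male, 3 female each). Groups were saline, scrambled 1 nmol/20 g, or test 0.5 or 1 nmol/20 g, i.v. 12 times at 24-hr intervals. IVIS luminescence was read on days 0, 7 and 12, then excised brains were imaged.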

[12] = test system: orthotopic U87MG-Luc glioblastoma; assay: In vivo distribution assay; design: species or system nude mice
Method in brief: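 Orthotopic U87MG-Luc nude mice received a single i.v. dose (1 nmol/20 g) of Cy5-labelled conjugate, conjugate plus Gelofusine (4 mg/20 g), unconjugated Cy5-siRNA, or monovalent comparator. Whole-body IVIS Cy5 imaging (ex 640 nm, em 680 nm) was done at 12, 24, 36 and 48 hr. At 24 hr some mice were sacrificed and their tumours and major organs imaged ex vivo.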

HeLa cells = assay: Cellular uptake by flow cytometry; assay type: cell-based; details: HeLa (αvβ3-negative), 600 nM, Opti-MEM, 12 h, 37°C, Cy5 flow cytometry
U87MG cells [13] = assay: Cellular uptake by flow cytometry; assay type: cell-based, human
Method in brief: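 U87MG cells were exposed to Cy5-labelled conjugate at 100, 200, 400 or 600 nM, or Cy5-labelled comparators at 600 nM, in Opti-MEM for 12 hr at 37°C. Cells were trypsinised, washed twice in PBS, resuspended, and Cy5 was read by flow cytometry. Receptor blocking used pre-treatment with excess unconjugated biRGD peptide.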

U87MG cells [14] = assay: Confocal fluorescence microscopy of intracellular distribution; assay type: cell-based, human; details: for intracellular distribution (Cy5, confocal): Opti-MEM
Method in brief: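 U87MG cells were exposed to Cy5-labelled molecules at 600 nM in Opti-MEM for 12 hr at 37°C, with or without prior blocking using excess biRGD peptide. Cells were PBS-washed, fixed in 4% paraformaldehyde for 15 min at room temperature, stained with anti-TGN46 and an Alexa Fluor 488 secondary, then imaged by confocal microscopy.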

[15] = test system: orthotopic U87MG-Luc glioblastoma; assay: Immunofluorescence analysis of frozen brain sections; assay type: in vivo, nude mice; details: 1 nmol/20 g i.v., confocal
Method in brief: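 Orthotopic U87MG-Luc nude mice received a single i.v. dose of Cy5-labelled siRNA (1 nmol/20 g). Brains taken from the imaging study were frozen at –80°C and sectioned. Sections were stained for CD31 (vessels) and with DAPI, then imaged by confocal microscopy (Cy5 ex 640 nm, em 680 nm). Normal brain served as comparison.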

[16] = 0.5 nmol/20 g i.v. x12, versus saline and biRGD-siNC
[17] = 1 nmol/20 g i.v. x12, versus saline and biRGD-siNC

[cyclo(Arg-Gly-Asp-D-Phe-Lys)-Ahx]2-Glu-PEG-MAL (bicyclic or more) [biRGD-siPIK3CB]
U87MG cell invasion (transwell migration) (U87MG cells [1]): significantly inhibit
PIK3CB mRNA level, remaining amount (PIK3CB mRNA [2]; 400 nM): about 60%
PIK3CB mRNA level, remaining amount (PIK3CB mRNA [2]; 600 nM): ~50%
IFN-β level of the serum versus saline [3]: no significant difference
IL-6 level of the serum versus saline [3]: no significant difference
TNF-α level of the serum versus saline [3]: no significant difference
apoptosis rate (U87MG cells [4]; 400 nM): 15.14%
apoptosis rate (U87MG cells [4]; 600 nM): 20.76%
pathological sections of kidneys versus saline (kidneys): mild pathological changes in kidneys
ALT level in the serum versus saline ([5]; mixed with Gelofusine): no statistically meaningful difference
ALT level in the serum versus saline ([5]; Aeroset Chemistry Analyzer): no statistically meaningful difference
PIK3CB protein level in tumor (immunohistochemistry) (PIK3CB protein [6]; 0.5 nmol/20 g i.v. x12): remarkably low
PIK3CB protein level in tumor (immunohistochemistry) (PIK3CB protein [6]; 1 nmol/20 g i.v. x12): remarkably low
PIK3CB protein level in tumor (western blot) (PIK3CB protein [6]; 1 nmol/20 g i.v. x12): significantly decreased
course of body weight [7]: steady
median survival time [7]: 26 days
PIK3CB protein level, remaining amount (PIK3CB protein [8]; 400 nM): about 70%
PIK3CB protein level, remaining amount (PIK3CB protein [8]; 600 nM): about 60%
PIK3CB mRNA expression in tumor (PIK3CB mRNA [9]; 0.5 nmol/20 g i.v. x12, qRT-PCR): obviously low expression
PIK3CB mRNA expression in tumor (PIK3CB mRNA [9]; 1 nmol/20 g i.v. x12, qRT-PCR): obviously low expression
degradation in mouse serum at 96 hr (Serum stability assay; 96 hr): low degradation
apoptotic tumor cells (TUNEL) [10, 16]: obviously higher number
proliferative cells in tumors (ki67) [10, 16]: obviously decreased
apoptotic tumor cells (TUNEL) [10, 17]: obviously higher number
proliferative cells in tumors (ki67) [10, 17]: obviously decreased
number of apoptotic tumor cells, 1 nmol/20 g group relative to 0.5 nmol/20 g group ([10]; TUNEL): about twice
tumor growth (luminescence intensity) versus saline and biRGD-siNC ([11]; 0.5 nmol/20 g i.v.): no significance
tumor growth (luminescence intensity) versus saline [11]: significant tumor growth inhibition

[cyclo(Arg-Gly-Asp-D-Phe-Lys)-Ahx]2-Glu-PEG-MAL (bicyclic or more) [biRGD-siNC-Cy5]
time of peak Cy5 fluorescence intensity of orthotopic GBM ([12]; 1 nmol/20 g i.v. single dose, IVIS): 24 h
Cy5 fluorescence within the tumor and kidneys ([12]; 1 nmol/20 g i.v. single dose, IVIS at 12, 24, and 36 hr): high red Cy5 fluorescent expressions
presence in other main organs (heart, spleen, and lung), ex vivo ([12]; 1 nmol/20 g i.v., organs excised at 24 hr): not found
ex vivo targeting of GBM-bearing brain tissue ([12]; 1 nmol/20 g i.v., organs excised at 24 hr, ex vivo Cy5 imaging): specifically target the GBM-bearing brain tissue
cellular uptake (HeLa cells): no uptake
uptake after blocking integrin αvβ3 receptors (U87MG cells [13]; U87MG pre-treated with 1 μM unconjugated biRGD peptide, 37°C, 1 hr): inhibited
uptake relative to cRGD-siNC-Cy5 (U87MG cells [13]; U87MG, 600 nM, 12 hr, Cy5 flow cytometry): approximately twice
cellular uptake (U87MG cells [13]; U87MG, 100 to 600 nM, Opti-MEM, 12 hr, 37°C, Cy5 flow cytometry): enhanced cellular uptake that increased progressively
saturation of uptake (U87MG cells [13]; U87MG, tested range 100 to 600 nM): No evidence of saturation of uptake
intracellular distribution after pre-treating with excess biRGD peptide (U87MG cells [14]; U87MG blocked with biRGD (1 μM)): inhibited
intracellular distribution (Cy5, confocal) (U87MG cells [14]; U87MG, 600 nM): substantial uptake and wide distribution in the cell
subcellular localization versus trans-Golgi marker TGN46 (U87MG cells [14]; U87MG, 600 nM, anti-TGN46/Alexa Fluor 488): substantial overlap with TGN46 protein
Cy5 signal in sections of GBM-bearing brain tissues ([15]; CD31 staining): significantly higher
Cy5 signal in sections of normal brain tissues [15]: little

cyclo(Arg-Gly-Asp-D-Phe-Lys) (head to tail) [cRGD-siNC-Cy5, reference compound]
intracellular distribution (Cy5, confocal) (U87MG cells [14]; U87MG, 600 nM): substantial uptake and wide distribution in the cell

[cyclo(Arg-Gly-Asp-D-Phe-Lys)-Ahx]2-Glu-PEG-MAL (bicyclic or more) [biRGD-siNC, reference compound]
course of body weight [7]: rapid decrease in body weight
median survival time [7]: 23 days
PIK3CB protein level, remaining amount (PIK3CB protein [8]; 600 nM): almost no effect
tumor growth (luminescence intensity) versus saline [11]: no significant difference

siPIK3CB: sense 5′-AC(mC)(mU)G(mU)GGAUACUCAU(mU)A(mA)dTdT-3′, antisense 5′-U(mU)AA(mU)GAGUAUCCA(mC)AG(mG)(mU)dTdT-3′
incubation time in mouse serum after which degraded (Serum stability assay; 0-96 hr): 48 h
